Source: ChEMBL document CHEMBL1124353, “(R)- and (S)-5,6,7,8-tetrahydro-1-hydroxy-N,N-dipropyl-9H-benzocyclohepten- 8-ylamine. Stereoselective interactions with 5-HT1A receptors in the brain” (J Med Chem, 1989)

Legend:
Rattus norvegicus [1] = experiment: In vivo accumulation of dopamine in striatum of rat brain at 3.2 umol/Kg; assay type: functional
Method in brief: (§1)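 Nonreserpinised male Sprague–Dawley rats (180–220 g) given drug as hydrochloride sc in saline, 30 min before aromatic L-amino acid decarboxylase inhibitor NSD 1015; killed 30 min after NSD 1015. Striatum and limbic system (rhinal fissure landmark) dissected. 5-HTP or DOPA measured by ion-pair reversed-phase HPLC with electrochemical detection, ng/g; means ± SEM, n = 3–7 per dose group, Dunnett's test vs control.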

Rattus norvegicus [2] = experiment: In vivo accumulations of dopamine in limbic of rat brain for at 3.2 umol/Kg; assay type: functional; method in brief: as §1
Rattus norvegicus [3] = experiment: In vivo accumulation of dopamine in striatum of rat brain at 32 umol/kg with reserpine pretreatment; assay type: functional
Method in brief: (§2)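 Male Sprague–Dawley rats pretreated with reserpine (8 μmol/kg, 4 h before), then given drug sc as hydrochloride in saline 30 min before NSD 1015 decarboxylase inhibition; killed 30 min later. Striatal and limbic 5-HTP or DOPA determined by ion-pair reversed-phase HPLC with electrochemical detection, ng/g; means ± SEM, n = 3–7; Dunnett's test vs reserpinised controls.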

Rattus norvegicus [4] = experiment: In vivo accumulation 5-HTP in striatum of rat brain striatum at 32 umol/kg reserpine pretreatment; assay type: functional; method in brief: as §2
Rattus norvegicus [5] = experiment: In vivo accumulation 5-HTP in striatum of rat brain at 10 umol/Kg; assay type: functional; method in brief: as §1
Rattus norvegicus [6] = experiment: In vivo accumulation of 5-HTP in limbic of rat brain for following at 10 umol/Kg; assay type: functional; method in brief: as §1
Rattus norvegicus [7] = experiment: In vivo accumulation of dopamine in striatum of rat brain at 10 umol/Kg; assay type: functional; method in brief: as §1
Rattus norvegicus [8] = experiment: In vivo accumulation 5-HTP in striatum of rat brain at 3.2 umol/Kg; assay type: functional; method in brief: as §1
Rattus norvegicus [9] = experiment: In vivo accumulation of 5-HTP in limbic of rat brain for following at 32 umol/kg reserpine pretreatment; assay type: functional; method in brief: as §2
Rattus norvegicus [10] = experiment: In vivo accumulation of 5-HTP in limbic of rat brain at 3.2 umol/Kg; assay type: functional; method in brief: as §1
Rattus norvegicus [11] = experiment: In vivo accumulations of dopamine in limbic of rat brain at 10 umol/Kg; assay type: functional; method in brief: as §1
[12] = biological target: T1, 5-hydroxytryptamine receptor 1A (Rattus norvegicus, UniProt P19327); experiment: Affinity for 5-hydroxytryptamine 1A receptor site
T1 sequence (P19327 whole entry): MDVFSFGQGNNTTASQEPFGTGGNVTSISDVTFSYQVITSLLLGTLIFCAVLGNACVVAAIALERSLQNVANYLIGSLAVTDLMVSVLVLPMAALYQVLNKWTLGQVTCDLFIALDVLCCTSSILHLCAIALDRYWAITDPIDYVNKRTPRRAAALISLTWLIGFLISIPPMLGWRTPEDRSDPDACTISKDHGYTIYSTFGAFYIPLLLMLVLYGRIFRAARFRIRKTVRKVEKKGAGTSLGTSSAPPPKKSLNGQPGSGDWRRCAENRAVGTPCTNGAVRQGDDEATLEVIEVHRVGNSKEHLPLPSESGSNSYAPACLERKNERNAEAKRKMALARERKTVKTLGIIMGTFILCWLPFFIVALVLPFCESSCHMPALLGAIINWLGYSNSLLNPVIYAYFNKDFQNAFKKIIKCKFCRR
Method in brief: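 Rat (male Sprague–Dawley) cortex plus hippocampus homogenised in 50 mM Tris-HCl with 4.0 mM CaCl2 and 5.7 mM ascorbate, pH 7.5, washed, pooled (≥6 rats), pargyline 10 μM pretreated. Incubated at 37 °C for 10 min with 2 nM [3H]-8-OH-DPAT and 1–300 nM competitor. Filtered, scintillation counted; 10 μM 5-HT defines nonspecific binding. Ki from nonlinear least-squares using Kd 1.4 nM.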

Rattus norvegicus [13] = experiment: In vivo accumulations of dopamine in limbic of rat brain at 32 umol/Kg; assay type: functional; method in brief: as §1
Rattus norvegicus [14] = experiment: In vivo accumulation of dopamine in striatum of rat brain at 32 umol/Kg; assay type: functional; method in brief: as §1
Rattus norvegicus [15] = experiment: In vivo accumulation of 5-HTP in limbic of rat brain for following at 32 umol/Kg; assay type: functional; method in brief: as §1
Rattus norvegicus [16] = experiment: In vivo accumulation 5-HTP in striatum of rat brain striatum at 32 umol/Kg; assay type: functional; method in brief: as §1

Structure (SMILES) | Dose (Rattus norvegicus [1]) [µM/kg] | Dose (Rattus norvegicus [2]) [µM/kg] | Dose (Rattus norvegicus [3]) [µM/kg] | Dose (Rattus norvegicus [4]) [µM/kg] | Dose (Rattus norvegicus [5]) [µM/kg] | Dose (Rattus norvegicus [6]) [µM/kg] | Dose (Rattus norvegicus [7]) [µM/kg] | Dose (Rattus norvegicus [8]) [µM/kg] | Dose (Rattus norvegicus [9]) [µM/kg] | Dose (Rattus norvegicus [10]) [µM/kg] | Dose (Rattus norvegicus [11]) [µM/kg] | Ki [12] [µM] | Dose (Rattus norvegicus [13]) [µM/kg] | Dose (Rattus norvegicus [14]) [µM/kg] | Dose (Rattus norvegicus [15]) [µM/kg] | Dose (Rattus norvegicus [16]) [µM/kg]
CCCN(CCC)[C@H]1CCCc2cccc(O)c2C1 | 1003 | 331 | 1934 | 74 | 98 | 170 | 830 | 110 | 154 | 194 | 381 | > 0.3 | – | – | – | –
CCCN(CCC)[C@@H]1CCCc2cccc(O)c2C1 | 1068 | 408 | – | – | 60 | 122 | 919 | – | – | 132 | 314 | 0.0297 | 437 | 1035 | 76 | 54
